According to ChEMBL document CHEMBL1148947, “Prenylated benzophenones and xanthones from Hypericum scabrum” (J Nat Prod, 2004):
Converted amounts (≈) assume the structure as drawn. The source made the active and inactive calls. The rule behind the calls is not given here.

Columns and labels:
A549 [1] = assay: Cytotoxicity against human A549 cells after 3 days by SRB assay; format: functional, cell-based; conditions: A549, 72 h
Summary of the method: (§1)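 Cells kept in RPMI-1640 with 25 mM HEPES, 0.25% sodium bicarbonate, 10% FBS and 100 µg/mL kanamycin. Freshly trypsinized cells seeded at 1500-7500 per well with compound diluted from DMSO stock. After 3 days, attached cells fixed with cold 50% TCA, stained with 0.4% SRB, and bound dye solubilized. Absorbance read at 562 nm. IC50 = 50% reduction relative to untreated cells. Below 50% inhibition at 20 mcg/mL, percent inhibition reported.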

MCF7 [2] = assay: Cytotoxicity against human MCF7 cells after 3 days by SRB assay; format: functional, cell-based; conditions: MCF7, 72 h; summary of the method: as §1
A549 [3] = assay: Cytotoxicity against human A549 cells at 20 mcg/mL after 3 days by SRB assay; format: functional; conditions: for inhibition at 20 µg/mL: A549, 72 h; summary of the method: as §1
MCF7 [4] = assay: Cytotoxicity against human MCF7 cells at 20 mcg/mL after 3 days by SRB assay; format: functional; conditions: for inhibition at 20 µg/mL: MCF7, 72 h; summary of the method: as §1

SMILES	IC50 (A549 [1]) [µg/mL]	IC50 (MCF7 [2]) [µg/mL]	inhibition at 20 µg/mL (A549 [3]) [%]	inhibition at 20 µg/mL (MCF7 [4]) [%]	Activity (A549 [3])	Activity (MCF7 [4])
CC(C)=CC[C@H]1C[C@]2(CC=C(C)C)C(=O)C(C(=O)c3ccccc3)=C(O)[C@](CC=C(C)C)(C2=O)C1(C)C	13.7 (≈ 27.3 µM)	10 (≈ 19.9 µM)	–	–	–	–
O=c1c2cc(O)ccc2oc2cccc(O)c12	14.5 (≈ 63.5 µM)	19.5 (≈ 85.5 µM)	–	–	–	–
O=c1c2ccc(O)c(O)c2oc2cc(O)cc(O)c12	10 (≈ 38.4 µM)	9.3 (≈ 35.7 µM)	–	–	–	–
COc1ccc(O)c2c(=O)c3cc(O)ccc3oc12	8.5 (≈ 32.9 µM)	15.2 (≈ 58.9 µM)	–	–	–	–
O=c1c(-c2c(O)cc(O)c3c(=O)cc(-c4ccc(O)cc4)oc23)c(-c2ccc(O)cc2)oc2cc(O)cc(O)c12	> 20	> 20	27	26	–	–
CC(C)=CCc1c(O)c(O)cc2oc3cc(O)cc(O)c3c(=O)c12	18.5 (≈ 56.3 µM)	18.4 (≈ 56 µM)	–	–	–	–
O=c1c(O[C@@H]2OC[C@@H](O)[C@@H](O)[C@@H]2O)c(-c2ccc(O)c(O)c2)oc2cc(O)cc(O)c12	> 20	> 20	11	17	–	–
O=c1c(O[C@@H]2O[C@@H](CO)[C@H](O)[C@H]2O)c(-c2ccc(O)c(O)c2)oc2cc(O)cc(O)c12	–	–	–	–	inactive	inactive
O=c1c(O[C@@H]2O[C@H](CO)[C@H](O)[C@H](O)[C@H]2O)c(-c2ccc(O)c(O)c2)oc2cc(O)cc(O)c12	–	–	–	–	inactive	inactive
CC(C)=CCC[C@]1(C)[C@@H](CC=C(C)C)C[C@]2(C)C(=O)[C@@]3(CC=C(C)C)O[C@]2(O)[C@]1(C(=O)C(C)C)C3=O [HYPERIBONE J]	> 20	17.8 (≈ 35.7 µM)	49	–	–	–
CC(C)=CC[C@@]12C[C@H]3[C@@H](C=C(C)C)[C@@](C(=O)c4ccccc4)(C1=O)C(=O)[C@@](CC=C(C)C)(C2=O)C3(C)C [HYPERIBONE K]	13.7 (≈ 27.4 µM)	10 (≈ 20 µM)	–	–	–	–
CC(C)=CC[C@H]1C[C@@]2(CC=C(C)C)C(=O)C(C(=O)c3ccccc3)=C(O)[C@](C)(C2=O)C1(C)C [HYPERIBONE L]	9.2 (≈ 20.5 µM)	15 (≈ 33.4 µM)	–	–	–	–
CC(C)(O)C1Cc2c(c(O)cc3oc4cc(O)cc(O)c4c(=O)c23)O1 (centres undefined) [HYPERXANTHONE A]	> 20	> 20	26	27	–	–
C=C(C)C(O)Cc1c(O)c(O)cc2oc3cc(O)cc(O)c3c(=O)c12 (centres undefined) [HYPERXANTHONE C]	9.3 (≈ 27 µM)	11.2 (≈ 32.5 µM)	–	–	–	–
C=C(C)C(O)Cc1c(O)ccc2oc3cc(O)cc(O)c3c(=O)c12 (centres undefined) [HYPERXANTHONE D]	> 20	> 20	43	34	–	–
CC1(C)CCc2c(c(O)cc3oc4cc(O)cc(O)c4c(=O)c23)O1 [HYPERXANTHONE E]	18.5 (≈ 56.3 µM)	19.3 (≈ 58.8 µM)	–	–	–	–
O=c1cc(-c2ccc(O)c(O)c2)oc2cc(O)cc(O)c12 [LUTEOLIN]	12.9 (≈ 45.1 µM)	14.3 (≈ 50 µM)	–	–	–	–
O=c1c(O)c(-c2cc(O)c(O)c(O)c2)oc2cc(O)cc(O)c12 [MYRICETIN]	14.8 (≈ 46.5 µM)	4.7 (≈ 14.8 µM)	–	–	–	–
C[C@H]1O[C@@H](Oc2c(-c3cc(O)c(O)c(O)c3)oc3cc(O)cc(O)c3c2=O)[C@@H](O)[C@@H](O)[C@@H]1O [MYRICITRIN]	> 20	11.2 (≈ 24.1 µM)	13	–	–	–
O=c1c(O)c(-c2ccc(O)c(O)c2)oc2cc(O)cc(O)c12 [QUERCETIN]	> 20	19.5 (≈ 64.5 µM)	21	–	–	–
C[C@@H]1O[C@@H](Oc2c(-c3ccc(O)c(O)c3)oc3cc(O)cc(O)c3c2=O)[C@H](O)[C@H](O)[C@H]1O [QUERCITRIN]	> 20	> 20	12	18	–	–
CC1(C)C=Cc2c(c(O)cc3oc4cc(O)cc(O)c4c(=O)c23)O1 [TOXYLOXANTHONE B]	> 20	> 20	28	17	–	–
